From ChEMBL document CHEMBL1208732, “Addressing PXR liabilities of phthalazine-based hedgehog/smoothened antagonists using novel pyridopyridazines” (Bioorg Med Chem Lett, 2010)

Assays:
[1] = target: T1, Nuclear receptor subfamily 1 group I member 2 (Homo sapiens, UniProt O75469); experiment: Activation of human PXR expressed in HepG2 cells assessed as luciferase activity at 2 uM by chemiluminescence assay relative to rifampin; type: cell-based; details: hepg2, 2 µM
T1 sequence (O75469 whole entry): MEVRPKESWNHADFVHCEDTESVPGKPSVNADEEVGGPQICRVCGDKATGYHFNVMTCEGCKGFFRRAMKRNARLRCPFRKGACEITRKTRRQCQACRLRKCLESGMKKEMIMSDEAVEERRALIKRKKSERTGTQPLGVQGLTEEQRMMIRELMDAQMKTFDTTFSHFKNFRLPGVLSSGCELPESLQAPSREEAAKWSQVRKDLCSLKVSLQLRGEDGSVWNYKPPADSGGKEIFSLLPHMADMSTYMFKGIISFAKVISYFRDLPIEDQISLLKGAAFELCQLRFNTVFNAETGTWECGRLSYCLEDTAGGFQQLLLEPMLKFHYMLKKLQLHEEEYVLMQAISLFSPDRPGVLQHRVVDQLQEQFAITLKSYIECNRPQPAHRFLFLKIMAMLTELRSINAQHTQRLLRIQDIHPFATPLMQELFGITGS
How it was run: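 HepG2 cells transfected with a luciferase reporter construct driven by human PXR cDNA. Luciferase activity read by chemiluminescence and expressed as percent of the rifampin control.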

[2] = Metabolic stability in rat liver microsomes assessed as compound turn over after 30 mins; type: ADME, Microsome; details: read-out: Activity
How it was run: (§1)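 Percent turnover of compound within 30 min in human or rat liver microsome homogenates.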

[3] = Volume of distribution at steady state in rat at 0.5 mg/kg, iv and 2 mg/kg, po; type: ADME, organism-based; details: in vivo, read-out: Vdss
How it was run: (§2)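 Pharmacokinetics measured in rat or mouse, with intravenous dosing at 0.5 mg/kg and oral dosing at 2 mg/kg. Reported parameters are iv clearance, Vdss, oral AUC and %F.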

[4] = Clearance in rat at 0.5 mg/kg, iv; type: ADME, organism-based; set-up: dose 0.5 mg/kg, route intravenous; details: in vivo; how it was run: as §2
[5] = AUC in rat at 2 mg/kg, po; type: ADME, organism-based; set-up: dose 2 mg/kg, route oral; details: plasma; how it was run: as §2
[6] = Fraction unbound in mouse plasma by ultra centrifugation method; type: ADME, cell-free
[7] = Oral bioavailability in rat at 2 mg/kg; type: ADME, organism-based; details: in vivo; how it was run: as §2
[8] = Metabolic stability in human liver microsomes assessed as compound turn over after 30 mins; type: ADME, Microsome; details: read-out: Activity; how it was run: as §1
Protein smoothened [9] = target: Protein smoothened (Homo sapiens, UniProt Q99835); experiment: Antagonist activity at human Smo receptor in HEPM cells assessed as inhibition of Gli expression after 24 hrs by quantigene assay; type: functional, cell-based
Chain of Protein smoothened (Homo sapiens, UniProt Q99835) (Q99835 whole entry): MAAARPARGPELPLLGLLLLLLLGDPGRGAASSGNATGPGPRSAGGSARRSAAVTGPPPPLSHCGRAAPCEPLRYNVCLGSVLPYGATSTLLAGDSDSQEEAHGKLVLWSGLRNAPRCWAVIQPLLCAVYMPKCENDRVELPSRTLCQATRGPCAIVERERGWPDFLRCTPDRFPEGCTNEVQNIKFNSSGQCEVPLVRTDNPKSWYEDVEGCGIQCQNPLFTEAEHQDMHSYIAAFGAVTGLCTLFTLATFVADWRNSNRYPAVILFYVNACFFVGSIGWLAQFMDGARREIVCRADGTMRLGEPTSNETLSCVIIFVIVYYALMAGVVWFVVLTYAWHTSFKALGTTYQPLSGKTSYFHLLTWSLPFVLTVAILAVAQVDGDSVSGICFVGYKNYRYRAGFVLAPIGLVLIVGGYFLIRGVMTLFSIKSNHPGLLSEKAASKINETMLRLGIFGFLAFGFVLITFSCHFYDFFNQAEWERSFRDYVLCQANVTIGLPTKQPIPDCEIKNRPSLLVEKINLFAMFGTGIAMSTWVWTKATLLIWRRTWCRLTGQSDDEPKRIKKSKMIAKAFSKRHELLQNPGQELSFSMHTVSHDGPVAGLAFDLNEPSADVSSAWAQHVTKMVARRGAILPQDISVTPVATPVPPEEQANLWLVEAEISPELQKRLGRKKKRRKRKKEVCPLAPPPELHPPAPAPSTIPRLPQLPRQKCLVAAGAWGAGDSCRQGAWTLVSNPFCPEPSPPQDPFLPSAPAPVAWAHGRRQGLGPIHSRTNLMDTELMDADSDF
How it was run: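 HEPM cells incubated with compound in MEM with 0.5% charcoal-dextran treated FBS and […] myristoylated mouse Shh protein. GLI expression measured 24 h after adding compound and Shh, using a Quantigene assay.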

Protein smoothened [10] = target: Protein smoothened (Mus musculus, UniProt P56726); experiment: Antagonist activity at mouse cloned Smo receptor expressed in NIH-3T3 cells co expressing Gli1 binding site after 15 hrs by luciferase reporter gene assay; type: cell-based, NIH3T3
Chain of Protein smoothened (Mus musculus, UniProt P56726) (P56726 whole entry): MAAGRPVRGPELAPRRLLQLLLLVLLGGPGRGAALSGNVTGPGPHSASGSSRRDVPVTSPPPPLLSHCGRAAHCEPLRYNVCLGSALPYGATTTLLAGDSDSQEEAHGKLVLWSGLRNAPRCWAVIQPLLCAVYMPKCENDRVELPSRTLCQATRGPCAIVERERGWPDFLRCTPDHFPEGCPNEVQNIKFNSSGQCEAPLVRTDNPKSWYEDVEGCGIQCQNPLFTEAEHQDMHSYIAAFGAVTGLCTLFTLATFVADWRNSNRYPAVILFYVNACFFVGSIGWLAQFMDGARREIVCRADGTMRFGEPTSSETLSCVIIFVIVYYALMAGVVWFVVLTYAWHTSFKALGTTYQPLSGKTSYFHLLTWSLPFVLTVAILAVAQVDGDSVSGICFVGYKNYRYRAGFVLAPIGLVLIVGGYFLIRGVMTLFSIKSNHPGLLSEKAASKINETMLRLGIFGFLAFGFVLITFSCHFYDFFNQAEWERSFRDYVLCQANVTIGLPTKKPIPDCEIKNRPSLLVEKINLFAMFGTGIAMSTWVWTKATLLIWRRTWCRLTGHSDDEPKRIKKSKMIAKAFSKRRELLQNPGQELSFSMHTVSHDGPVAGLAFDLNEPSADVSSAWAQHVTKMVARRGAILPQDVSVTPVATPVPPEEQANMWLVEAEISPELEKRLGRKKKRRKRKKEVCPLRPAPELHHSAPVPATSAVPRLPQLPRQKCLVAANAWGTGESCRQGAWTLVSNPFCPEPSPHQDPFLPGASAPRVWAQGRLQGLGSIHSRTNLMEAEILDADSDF
How it was run: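 Stable NIH-3T3 clone carrying a luciferase reporter (pGL4.16) with five consensus Gli1 binding sites. Cells incubated 15 h with compound in Optimem with 0.5% charcoal-dextran treated FBS and […] myristoylated mouse Shh. Luciferase read with Bright-Glo on a luminometer. Threefold dilution series, run in quadruplicate.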

Mus musculus [11] = experiment: Clearance in mouse at 0.5 mg/kg, iv; type: ADME, organism-based; set-up: dose 0.5 mg/kg, route intravenous; details: in vivo; how it was run: as §2
[12] = Volume of distribution at steady state in mouse at 0.5 mg/kg, iv and 2 mg/kg, po; type: ADME, organism-based; details: in vivo, read-out: Vdss; how it was run: as §2
Mus musculus [13] = experiment: Oral bioavailability in mouse at 2 mg/kg; type: ADME, organism-based; details: in vivo; how it was run: as §2
Mus musculus [14] = experiment: AUC in mouse at 2 mg/kg, po; type: ADME, organism-based, Plasma; set-up: dose 2 mg/kg, route oral; details: in vivo; how it was run: as §2
Mus musculus [15] = experiment: Reduction of Gli1 expression in po dosed NOD-SCID mouse skin after 6 hrs by RT-PCR analysis; type: functional, organism-based
How it was run: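 Female NOD-Scid mice aged 5–8 weeks had one hind flank shaved, then regrown hair removed with wax strips 4 days later. After 5 days mice were dosed orally with compound or vehicle, and skin was harvested 6 h post-dose into RNALater. Tissue homogenized and RNA purified. Four mice per group, two samples per animal, analysed by Dunnett's method.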

SMILES: O=C(c1ccccc1)N1CCN(c2nnc(-c3ccccc3)c3ccccc23)CC1
- Activity [1]: 12%
- metabolised at 0.5 h [2]: 39%

SMILES: C[C@@H]1CN(C(=O)c2ccccc2)CCN1c1nnc(-c2ccc(CO)cc2)c2ccccc12
- Activity [1]: 3%
- Vd [3]: 1.8 L/kg
- clearance [4]: 95 mL/min/kg
- metabolised at 0.5 h [2]: 15%

SMILES: C[C@@H]1CN(C(=O)c2ccccc2)CCN1c1nnc(-c2ccc(N(C)C)cc2)c2ccccc12
- Activity [1]: 17%

SMILES: C[C@@H]1CN(C(=O)c2ccccc2)CCN1c1nnc(-c2ccc(C(F)(F)F)cc2)c2ccccc12
- AUC [5]: 1200 ng·h/mL
- Activity [1]: 81%
- fraction unbound [6]: 0.06

SMILES: C[C@@H]1CN(C(=O)c2ccccc2)CCN1c1nnc(-c2ccccc2)c2ccccc12
- AUC [5]: 1800 ng·h/mL
- bioavailability [7]: 15%
- Activity [1]: 30%
- Vd [3]: 1.7 L/kg
- clearance [4]: 4.67 mL/min/kg
- metabolised at 0.5 h [2]: 12%

SMILES: O=C(c1ccccc1)N1CCN(c2nnc(-c3ccc(Cl)c(Cl)c3)c3ccccc23)CC1
- Activity [1]: 48%
- metabolised at 0.5 h [2]: 13%

SMILES: C[C@H]1CN(C(=O)c2ccccc2)CCN1c1nnc(-c2ccccc2)c2ccccc12
- Activity [1]: 32%
- metabolised at 0.5 h [8]: < 10%
- metabolised at 0.5 h [2]: < 10%

SMILES: C[C@H]1CN(C(=O)c2ccccc2)CCN1c1nnc(-c2ccc(F)cc2)c2ccccc12
- IC50 (Protein smoothened [9]): 12 nM
- Activity [1]: 61%
- metabolised at 0.5 h [8]: < 10%
- metabolised at 0.5 h [2]: 21%

SMILES: C[C@@H]1CN(C(=O)c2ccccc2)CCN1c1nnc(-c2ccc(C(N)=O)cc2)c2ccccc12
- IC50 (Protein smoothened [9]): 19 nM
- Activity [1]: 5.9%
- metabolised at 0.5 h [8]: < 10%
- metabolised at 0.5 h [2]: < 10%

SMILES: C[C@@H]1CN(C(=O)c2ccccc2)CCN1c1nnc(-c2ccc(N3CCOCC3)cc2)c2ccccc12
- IC50 (Protein smoothened [9]): 21 nM
- Activity [1]: 6.6%
- metabolised at 0.5 h [8]: 19%
- metabolised at 0.5 h [2]: 28%

SMILES: C[C@@H]1CN(C(=O)c2ccccc2)CCN1c1nnc(-c2ccc(C(=O)O)cc2)c2ccccc12
- IC50 (Protein smoothened [9]): > 1000 nM
- Activity [1]: 2.7%
- metabolised at 0.5 h [8]: < 10%
- metabolised at 0.5 h [2]: < 10%

SMILES: CC(=O)Oc1ccc(-c2nnc(N3CCN(C(=O)c4ccccc4)C[C@H]3C)c3ccccc23)cc1
- IC50 (Protein smoothened [9]): 3.3 nM
- Activity [1]: 6.1%
- metabolised at 0.5 h [8]: > 95%
- metabolised at 0.5 h [2]: > 95%

SMILES: C[C@@H]1CN(C(=O)c2ccccc2)CCN1c1nnc(-c2ccc(CC(N)=O)cc2)c2ccccc12
- IC50 (Protein smoothened [9]): 4.8 nM
- AUC [5]: 460 ng·h/mL
- bioavailability [7]: 22%
- Activity [1]: 2.7%
- Vd [3]: 1.4 L/kg
- clearance [4]: 18.3 mL/min/kg
- metabolised at 0.5 h [8]: 10%
- metabolised at 0.5 h [2]: 10%

SMILES: C[C@@H]1CN(C(=O)c2ccccc2)CCN1c1nnc(-c2ccncc2)c2ccccc12
- IC50 (Protein smoothened [9]): 25 nM
- Activity [1]: 25%
- metabolised at 0.5 h [8]: 11%
- metabolised at 0.5 h [2]: 36%

SMILES: C[C@@H]1CN(C(=O)c2ccccc2)CCN1c1nnc(-c2cccnc2)c2ccccc12
- IC50 (Protein smoothened [9]): 79 nM
- Activity [1]: 23%
- metabolised at 0.5 h [8]: 19%
- metabolised at 0.5 h [2]: 16%

SMILES: C[C@@H]1CN(C(=O)c2ccccc2)CCN1c1nnc(-c2ccccn2)c2ccccc12
- IC50 (Protein smoothened [9]): 57 nM
- Activity [1]: 16%
- metabolised at 0.5 h [8]: 12%
- metabolised at 0.5 h [2]: 17%

SMILES: C[C@@H]1CN(C(=O)c2ccccc2)CCN1c1nnc(-n2cccc2)c2ccccc12
- IC50 (Protein smoothened [9]): 8.7 nM
- Activity [1]: 12%
- metabolised at 0.5 h [8]: 54%
- metabolised at 0.5 h [2]: 63%

SMILES: C[C@@H]1CN(C(=O)c2ccccc2)CCN1c1nnc(-n2ccc3ccccc32)c2ccccc12
- IC50 (Protein smoothened [9]): 8 nM
- Activity [1]: 74%
- metabolised at 0.5 h [8]: 55%
- metabolised at 0.5 h [2]: 72%

SMILES: C[C@@H]1CN(C(=O)c2ccccc2)CCN1c1nnc(-c2ncco2)c2ccccc12
- IC50 (Protein smoothened [9]): > 1000 nM
- Activity [1]: 7.8%
- metabolised at 0.5 h [8]: < 10%
- metabolised at 0.5 h [2]: 22%

SMILES: C[C@@H]1CN(C(=O)c2ccccc2)CCN1c1nnc(-n2ccnc2)c2ccccc12
- IC50 (Protein smoothened [9]): > 1000 nM
- Activity [1]: 3.7%
- metabolised at 0.5 h [8]: < 10%
- metabolised at 0.5 h [2]: 16%

SMILES: C[C@@H]1CN(C(=O)c2ccccc2)CCN1c1nnc(-c2cncnc2)c2ccccc12
- IC50 (Protein smoothened [9]): > 1000 nM
- Activity [1]: 7.1%
- metabolised at 0.5 h [8]: < 10%
- metabolised at 0.5 h [2]: < 10%

SMILES: C[C@@H]1CN(C(=O)c2ccccc2)CCN1c1nnc(-c2ccccc2)c2ncccc12
- IC50 (Protein smoothened [9]): 66 nM
- Activity [1]: 4.1%
- metabolised at 0.5 h [8]: 13%

SMILES: C[C@@H]1CN(C(=O)c2ccccc2)CCN1c1nnc(-c2ccccc2)c2cccnc12
- IC50 (Protein smoothened [9]): 16 nM
- Activity [1]: 5.7%
- metabolised at 0.5 h [8]: 56%

SMILES: C[C@@H]1CN(C(=O)c2ccccc2)CCN1c1nnc(-c2ccccc2)c2cnccc12
- IC50 (Protein smoothened [9]): 12 nM
- Activity [1]: 7.5%
- metabolised at 0.5 h [8]: 30%

SMILES: C[C@@H]1CN(C(=O)c2ccccc2)CCN1c1nnc(-c2ccccc2)c2ccncc12
- IC50 (Protein smoothened [10]): 3 nM
- IC50 (Protein smoothened [9]): 5.8 nM
- AUC [5]: 1600 ng·h/mL
- bioavailability [7]: 35%
- Activity [1]: 4.9%
- Vd [3]: 1.4 L/kg
- clearance [4]: 7.5 mL/min/kg
- metabolised at 0.5 h [8]: 13%

SMILES: C[C@@H]1CN(C(=O)c2ccccc2)CCN1c1nnc(-c2ccc(C(F)(F)F)cc2)c2ccncc12
- IC50 (Protein smoothened [10]): 0.7 nM
- IC50 (Protein smoothened [9]): 1 nM
- AUC [5]: 3300 ng·h/mL
- CL (Mus musculus [11]): 10.7 mL/min/kg
- Vd [12]: 2 L/kg
- bioavailability [7]: 73%
- Activity [1]: 9%
- F (Mus musculus [13]): 46%
- fraction unbound [6]: 0.035
- AUC (Mus musculus [14]): 3500 ng·h/mL
- Vd [3]: 3.5 L/kg
- clearance [4]: 7.67 mL/min/kg
- EC50 (Mus musculus [15]): 460 nM
- metabolised at 0.5 h [8]: 10%
- metabolised at 0.5 h [2]: < 10%
